Legend:
[1] = system: p-tau species; experiment: ^3H-UCB-J saturation binding in AD P1 fraction pre-blocked with tau PET ligands; design: species or system Human; settings: 10 μM pre-blocking of frontal cortex AD P1 fraction
How it was run: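 AD frontal cortex pooled P1 fraction was pre-blocked with 10 μM unlabeled tau PET ligand on ice for 1 h. It was then spun at 2800 rpm for 10–15 min at 4°C to remove free ligand and resuspended in binding buffer. Saturation binding used 0–40 nM ³H-UCB-J, 2 h at room temperature, with filtration and scintillation counting. Data are means ± SEM of three to four experiments in duplicate.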

[2] = target: T1, SV2A (Homo sapiens, UniProt Q7L0J3); assay type: binding; settings: 1 mM levetiracetam; 5 nM ^3H-UCB-J; CN frontal cortex P2 (Figure S2)
[3] = target: tau (Homo sapiens, UniProt P10636); experiment: ^3H-MK6240 vs UCB-J competition binding in P1 fractions; settings: up to 10 μM UCB-J; CN and AD P1 fractions; 0.5 nM ^3H-MK6240
[4] = target: T1, SV2A; settings: frontal cortex (middle frontal gyrus) autoradiography; ref 24 Metaxas et al.; cited from earlier work
[5] = target: T1, SV2A; settings: AD middle frontal cortex; ref 34 Mikkelsen et al.; cited from earlier work
[6] = system: p-tau species; experiment: ^3H-UCB-J vs MK6240 competition binding in P1 fractions; design: species or system Human; settings: 100 μM; CN and AD P1 fraction; 5 nM ^3H-UCB-J
How it was run: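 Pooled frontal cortex P1 fractions (0.05 mg protein) from one control and one AD pool. These were incubated 2 h at room temperature with 5 nM ³H-UCB-J plus increasing unlabeled competitor (10⁻¹⁴ to 10⁻⁴) in Tris-HCl pH 7.4 binding buffer. Samples were filtered and counted by scintillation. Binding was expressed as % of total; IC₅₀ came from non-linear competitive-binding regression.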

T1 sequence (Q7L0J3 whole entry): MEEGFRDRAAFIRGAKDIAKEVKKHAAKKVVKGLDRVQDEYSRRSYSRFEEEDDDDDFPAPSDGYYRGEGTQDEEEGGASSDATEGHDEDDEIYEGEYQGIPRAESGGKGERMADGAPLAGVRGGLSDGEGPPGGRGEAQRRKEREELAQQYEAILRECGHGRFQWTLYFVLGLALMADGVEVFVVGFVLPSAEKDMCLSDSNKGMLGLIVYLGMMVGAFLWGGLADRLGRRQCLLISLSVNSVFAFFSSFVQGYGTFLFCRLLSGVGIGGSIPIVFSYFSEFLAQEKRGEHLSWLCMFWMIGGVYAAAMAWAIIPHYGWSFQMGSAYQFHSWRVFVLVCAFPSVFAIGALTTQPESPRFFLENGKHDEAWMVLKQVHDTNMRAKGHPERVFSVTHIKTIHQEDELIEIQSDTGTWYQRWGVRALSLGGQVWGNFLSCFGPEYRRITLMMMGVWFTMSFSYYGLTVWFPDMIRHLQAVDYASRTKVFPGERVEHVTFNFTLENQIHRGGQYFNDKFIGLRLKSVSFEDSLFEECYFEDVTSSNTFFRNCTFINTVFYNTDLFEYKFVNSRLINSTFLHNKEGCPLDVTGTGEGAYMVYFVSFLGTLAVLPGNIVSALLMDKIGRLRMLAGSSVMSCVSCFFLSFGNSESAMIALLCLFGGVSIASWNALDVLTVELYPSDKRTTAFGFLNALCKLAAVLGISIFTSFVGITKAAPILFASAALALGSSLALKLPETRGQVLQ
Chain of tau (P10636 623-758 limits assumed): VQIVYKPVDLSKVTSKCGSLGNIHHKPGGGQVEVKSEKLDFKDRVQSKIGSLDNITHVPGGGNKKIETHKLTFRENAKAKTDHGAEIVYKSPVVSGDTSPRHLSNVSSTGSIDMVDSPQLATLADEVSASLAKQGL

## Fc1ccc(-c2ccc3c(c2)[nH]c2ccncc23)cn1 [AV-1451]
[1]
  reduction in ^3H-UCB-J binding compared to unblocked AD P1 fractions: ≈ 22%

## CC[C@@H](C(N)=O)N1CCCC1=O [Levetiracetam]
[2]
  displacement of ^3H-UCB-J binding compared with 1 μM UCB-J: same displacement

## Cc1cnccc1CN1C[C@@H](c2cc(F)c(F)c(F)c2)CC1=O [UCB-J]
[3]
  displacement of ^3H-MK6240 binding: no displacement
[4]
  difference in UCB-J binding between AD and CN cases: no difference
[5]
  reduction in UCB-J binding in AD compared to CN: 19%

## Nc1c(F)ccc2cnc(-n3ccc4ccncc43)cc12 [MK6240]
[1]
  reduction in ^3H-UCB-J binding compared to unblocked AD P1 fractions: ≈ 22%
[6]
  displacement of ^3H-UCB-J binding: ≈ 38%

Reference: paper PMC11032538 (Alzheimer's & Dementia, 2024)
